Experimental data from article PMC6957261 (Biochimica et biophysica acta. Biomembranes, 2018).

Columns and labels:
Test in all cases: Membrane translocation by confocal microscopy in living LNCaP cells
Assay type in all cases: cell-based
GFP-tagged PKCθ ΔC1a = GFP-tagged PKCθ ΔC1a (Homo sapiens, UniProt Q04759, DEL160-209)
In short: (§1)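 Full-length PKCθ constructs in pEGFP-N1 transfected into LNCaP cells 48 h after plating (RPMI 1640, 10% FBS, 37 °C). After 24 h, PMA is added in phenol red-free DMEM/1% FBS. Live confocal imaging at 488 nm every 30 s. Membrane/cytoplasm mean GFP ratio from 4 μm² regions is normalized to time 0 and read at 5 and 10 min. Three independent experiments, unpaired two-tailed t test.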

[1] = target: GFP-tagged PKCθ C1b-C1b chimera (Homo sapiens, UniProt Q04759, A164V/A195M/A196N/A207N/D203T/E161R/E178T/F166N/F167Y/F179L/H177G/I197V/I202Q/I206A/K185R/K199H/K200R/K208L/N184A/N194G/P168K/Q169S/Q189K/Q192A/R191D/S174E/T163K/T165Y/V175H/V180L/Y188L); conditions: response after 100 nM PMA, compared to wild type
In short: as §1

[2] = target: GFP-tagged wild type PKCθ (Homo sapiens, UniProt Q04759)
In short: as §1

[3] = target: GFP-tagged PKCθ C1a-C1a chimera (Homo sapiens, UniProt Q04759, A256N/A264Q/A278I/D263R/E246S/G249H/G266N/H247V/H271K/K235T/K240P/K261Q/L251F/L252V/L260Y/L280K/M267A/N238F/N268A/N279A/Q274I/R233E/R257K/R272K/S241Q/T250E/T275D/V236A/V269I/Y237T/Y239F)
In short: as §1

GFP-tagged PKCθ/K240P = GFP-tagged PKCθ/K240P (Homo sapiens, UniProt Q04759, K240P); conditions: 1 μM PMA
In short: as §1

GFP-tagged PKCθ ΔC1b = GFP-tagged PKCθ ΔC1b (Homo sapiens, UniProt Q04759, DEL232-281); conditions: 100 nM, 1 μM and 10 μM PMA
GFP-tagged PKCθ/P168K = GFP-tagged PKCθ/P168K (Homo sapiens, UniProt Q04759, P168K); conditions: PMA, compared to wild type, not statistically significant
In short: as §1

## CCCCCCCCCCCCCC(=O)O[C@@H]1[C@@H](C)[C@@]2(O)[C@@H](C=C(CO)C[C@]3(O)C(=O)C(C)=C[C@@H]23)[C@@H]2C(C)(C)[C@]12OC(C)=O [PMA, phorbol 12-myristate 13-acetate]
GFP-tagged PKCθ ΔC1a; 100 nM PMA, deletion of C1a versus full length PKCθ
  enhancement of translocation to the plasma membrane: 5 fold
GFP-tagged PKCθ ΔC1a; PMA, compared to wild type
  translocation to the plasma membrane (membrane/cytoplasm ratio): enhanced membrane interaction compared to the wild type
[1]
  translocation to the plasma membrane (membrane/cytoplasm ratio): stronger translocation
[2]; 100 nM PMA
  translocation to the plasma membrane (membrane/cytoplasm ratio): little response
[2]; 1 and 10 μM PMA, 5 and 10 min
  translocation to the plasma membrane (membrane/cytoplasm ratio): translocated in a dose dependent manner
[3]; 1 μM PMA
  translocation to the plasma membrane (membrane/cytoplasm ratio): no translocation
[3]; 10 μM PMA
  translocation to the plasma membrane (membrane/cytoplasm ratio): very small but statistically significant increase in the translocation
GFP-tagged PKCθ/K240P
  translocation to the plasma membrane (membrane/cytoplasm ratio): modestly decreased translocation
GFP-tagged PKCθ ΔC1b
  translocation to the plasma membrane (membrane/cytoplasm ratio): complete loss of plasma membrane translocation
GFP-tagged PKCθ/P168K
  translocation to the plasma membrane (membrane/cytoplasm ratio): increased translocation
